{"source": "ChEMBL document CHEMBL1240348", "about": "“Pretreatment of epithelial cells with rifaximin alters bacterial attachment and internalization profiles” (Antimicrob Agents Chemother, 2010)", "assay_type_in_all_cases": "functional, cell-based", "key": {"Escherichia coli [1]": {"test_system": "Escherichia coli", "experiment": "Inhibition of enteroaggregative Escherichia coli 042 adherence to human Hep2 cells pretreated by adherence assay", "conditions": "HEp-2", "procedure,_shortened": "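HEp-2 monolayers, confluent unless otherwise specified, in chambered slides were exposed to antibiotic or controls for 4, 8, 16, 18 or 24 h, then washed three times with PBS. EAEC O42 (7 × 10^6 to 1 × 10^7 in DMEM, 10% FBS, 1% D-mannose) was added for 3 h at 37°C. Attachment was assessed microscopically after Wright-Giemsa staining.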"}, "HEp-2 [2]": {"test_system": "HEp-2", "experiment": "Effect on cytokine level in human Hep2 cells assessed as RANTES level pretreated at 64 ug/ml for 24 hrs", "procedure,_shortened": "(§1)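 Confluent HEp-2 cells on chambered slides were given fresh medium containing antibiotic at 64 μg/ml, acetone diluent (64 μl), or no antibiotic. Supernatants collected 24 h later were probed on a cytokine array membrane covering GM-CSF, MIPs, MMP3, RANTES, TGF-β, IFN-γ, TNFRI/II, VCAM-1, VEGF and interleukins. Each analyte was read as detected or not detected.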"}, "HEp-2 [3]": {"test_system": "HEp-2", "experiment": "Effect on cytokine level in human Hep2 cells assessed as absence of MIP5 pretreated at 64 ug/ml for 24 hrs", "procedure,_shortened": "as §1"}, "HEp-2 [4]": {"test_system": "HEp-2", "experiment": "Effect on cytokine level in human Hep2 cells assessed as IL-15 level pretreated at 64 ug/ml for 24 hrs", "procedure,_shortened": "as §1"}, "Escherichia coli [5]": {"test_system": "Escherichia coli", "experiment": "Inhibition of enteroaggregative Escherichia coli 042 adherence to human HeLa cells pretreated at 64 ug/ml for 24 hrs by adherence assay", "procedure,_shortened": "(§2)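 Confluent cells in 24-well plates, in DMEM with 10% FBS and no antibiotics, were pretreated with drug (from acetone stock) or an equal volume of acetone, then washed three times with PBS. HEp-2 received 8, 32 or 64 μg/ml; the other lines 32 or 64 μg/ml for 24 h. Cells were then infected for 3 h at 37°C (next note).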"}, "Escherichia coli [6]": {"test_system": "Escherichia coli", "experiment": "Inhibition of enteroaggregative Escherichia coli 042 adherence to human HCT-8 cells pretreated at 64 ug/ml for 24 hrs by adherence assay", "procedure,_shortened": "as §2"}, "HEp-2 [7]": {"test_system": "HEp-2", "experiment": "Effect on cytokine level in human Hep2 cells assessed as VCAM-1 level pretreated at 64 ug/ml for 24 hrs", "procedure,_shortened": "as §1"}, "HEp-2 [8]": {"test_system": "HEp-2", "experiment": "Effect on cytokine level in human Hep2 cells assessed as IL-8 level pretreated at 64 ug/ml for 24 hrs", "procedure,_shortened": "as §1"}, "HEp-2 [9]": {"test_system": "HEp-2", "experiment": "Effect on cytokine level in human Hep2 cells assessed as IL-4 level pretreated at 64 ug/ml for 24 hrs", "procedure,_shortened": "as §1"}, "Escherichia coli [10]": {"test_system": "Escherichia coli", "experiment": "Inhibition of enteroaggregative Escherichia coli 042 adherence to human Hep2 cells using cell supernatants from pretreated at 64 ug/ml for 24 hrs by adherence assay", "conditions": "HEp-2", "procedure,_shortened": "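Confluent HEp-2 cells were grown 24 h in medium with 64 μg/ml antibiotic, acetone, or nothing. The conditioned medium was dialyzed against PBS (6–8 kDa cutoff, four changes of at least 6 h each, 4°C). EAEC (7 × 10^6/ml) was mixed 1:1 with dialyzed medium and added to untreated HEp-2 slides or cell-free chambers for 3 h, then stained and examined microscopically.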"}, "HEp-2 [11]": {"test_system": "HEp-2", "experiment": "Effect on cytokine level in human Hep2 cells assessed as IL-6 level pretreated at 64 ug/ml for 24 hrs", "procedure,_shortened": "as §1"}, "HEp-2 [12]": {"test_system": "HEp-2", "experiment": "Effect on cytokine level in human Hep2 cells assessed as GM-CSF level pretreated at 64 ug/ml for 24 hrs", "procedure,_shortened": "as §1"}, "HEp-2 [13]": {"test_system": "HEp-2", "experiment": "Effect on cytokine level in human Hep2 cells assessed as MIP4 level pretreated at 64 ug/ml for 24 hrs", "procedure,_shortened": "as §1"}, "Escherichia coli [14]": {"test_system": "Escherichia coli", "experiment": "Inhibition of enteroaggregative Escherichia coli 042 adherence to human Hep2 cells pretreated at 32 ug/ml for 24 hrs by adherence assay", "conditions": "HEp-2", "procedure,_shortened": "as §2"}, "HEp-2 [15]": {"test_system": "HEp-2", "experiment": "Effect on cytokine level in human Hep2 cells assessed as IL-12 (p40) level pretreated at 64 ug/ml for 24 hrs", "procedure,_shortened": "as §1"}, "HEp-2 [16]": {"test_system": "HEp-2", "experiment": "Effect on cytokine level in human Hep2 cells assessed as VEGF level pretreated at 64 ug/ml for 24 hrs", "procedure,_shortened": "as §1"}, "HEp-2 [17]": {"test_system": "HEp-2", "experiment": "Effect on cytokine level in human Hep2 cells assessed as MMP3 level pretreated at 64 ug/ml for 24 hrs", "procedure,_shortened": "as §1"}, "HEp-2 [18]": {"test_system": "HEp-2", "experiment": "Effect on cytokine level in human Hep2 cells assessed as TNFRI level pretreated at 64 ug/ml for 24 hrs", "procedure,_shortened": "as §1"}, "HEp-2 [19]": {"test_system": "HEp-2", "experiment": "Effect on cytokine level in human Hep2 cells assessed as TGF-beta level pretreated at 64 ug/ml for 24 hrs", "procedure,_shortened": "as §1"}, "Escherichia coli [20]": {"test_system": "Escherichia coli", "experiment": "Inhibition of enteroaggregative Escherichia coli 042 adherence to human Hep2 cells pretreated at 64 ug/ml for 24 hrs by adherence assay", "conditions": "HEp-2", "procedure,_shortened": "as §2"}, "HEp-2 [21]": {"test_system": "HEp-2", "experiment": "Effect on cytokine level in human Hep2 cells assessed as IFN-gamma level pretreated at 64 ug/ml for 24 hrs", "procedure,_shortened": "as §1"}, "HEp-2 [22]": {"test_system": "HEp-2", "experiment": "Effect on cytokine level in human Hep2 cells assessed as MIP5 level pretreated at 64 ug/ml for 24 hrs", "procedure,_shortened": "as §1"}, "HEp-2 [23]": {"test_system": "HEp-2", "experiment": "Effect on cytokine level in human Hep2 cells assessed as TNFR2 level pretreated at 64 ug/ml for 24 hrs", "procedure,_shortened": "as §1"}, "Escherichia coli [24]": {"test_system": "Escherichia coli", "experiment": "Inhibition of enteroaggregative Escherichia coli 042 adherence to human A549 cells pretreated at 64 ug/ml for 24 hrs by adherence assay", "procedure,_shortened": "as §2"}}, "note": "Active and inactive are the calls of the source.", "data": [{"smiles": "CO[C@H]1/C=C/O[C@@]2(C)Oc3c(C)c(O)c4c(O)c(c(/C=N/N5CCN(C)CC5)c(O)c4c3C2=O)NC(=O)/C(C)=C\\C=C\\[C@H](C)[C@H](O)[C@@H](C)[C@@H](O)[C@@H](C)[C@H](OC(C)=O)[C@@H]1C", "values": [{"measurement": "inhibition", "setting": "Escherichia coli [1]", "result": "Active"}]}, {"smiles": "CO[C@H]1/C=C/O[C@@]2(C)Oc3c(C)c(O)c4c(O)c(c5c(nc6cc(C)ccn65)c4c3C2=O)NC(=O)/C(C)=C\\C=C\\[C@H](C)[C@H](O)[C@@H](C)[C@@H](O)[C@@H](C)[C@H](OC(C)=O)[C@@H]1C", "values": [{"measurement": "Activity", "setting": "HEp-2 [2]", "result": "Active"}, {"measurement": "Activity", "setting": "HEp-2 [3]", "result": "Active"}, {"measurement": "Activity", "setting": "HEp-2 [4]", "result": "Active"}, {"measurement": "inhibition", "setting": "Escherichia coli [5]", "result": "Active"}, {"measurement": "inhibition", "setting": "Escherichia coli [6]", "result": "inactive"}, {"measurement": "Activity", "setting": "HEp-2 [7]", "result": "Active"}, {"measurement": "Activity", "setting": "HEp-2 [8]", "result": "Active"}, {"measurement": "Activity", "setting": "HEp-2 [9]", "result": "Active"}, {"measurement": "inhibition", "setting": "Escherichia coli [10]", "result": "inactive"}, {"measurement": "Activity", "setting": "HEp-2 [11]", "result": "Active"}, {"measurement": "Activity", "setting": "HEp-2 [12]", "result": "Active"}, {"measurement": "Activity", "setting": "HEp-2 [13]", "result": "Active"}, {"measurement": "inhibition", "setting": "Escherichia coli [14]", "result": "Active"}, {"measurement": "Activity", "setting": "HEp-2 [15]", "result": "Active"}, {"measurement": "Activity", "setting": "HEp-2 [16]", "result": "Active"}, {"measurement": "Activity", "setting": "HEp-2 [17]", "result": "Active"}, {"measurement": "Activity", "setting": "HEp-2 [18]", "result": "Active"}, {"measurement": "Activity", "setting": "HEp-2 [19]", "result": "Active"}, {"measurement": "inhibition", "setting": "Escherichia coli [20]", "result": "Active"}, {"measurement": "Activity", "setting": "HEp-2 [21]", "result": "Active"}, {"measurement": "Activity", "setting": "HEp-2 [22]", "result": "Active"}, {"measurement": "Activity", "setting": "HEp-2 [23]", "result": "Active"}, {"measurement": "inhibition", "setting": "Escherichia coli [24]", "result": "Active"}]}]}
